Data reported in ChEMBL document CHEMBL1148118, “Immunomodulatory proanthocyanidins from Ecdysanthera utilis” (J Nat Prod, 2002).
Activity calls are given as the source filed them. The calls are words filed in the database; no cut-off is given here.

Legend:
Format in all cases: functional, cell-based
PBMC [1] = assay: Inhibition of PHA-stimulated human PBMC proliferation assessed as [3H]thymidine uptake after 3 days by scintillation counting
Summary of the method: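 Ficoll-Hypaque-isolated human PBMC at 2 × 10^6 cells/mL in RPMI-1640 with 2% FCS, 100 µL/well, with or without 5 µg/mL PHA plus test compound. Incubated 3 days at 37 °C in 5% CO2. 3H-thymidine (1 µCi/well) was then added for 16 h, and cells were harvested onto glass-fiber filters for scintillation counting. % inhibition = (control CPM − treated CPM)/control CPM × 100. DMSO 0.1% vehicle.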

PBMC [2] = assay: Immunomodulatory activity in PHA-stimulated human PBMC assessed as inhibition of IL2 production after 3 days by enzyme immuno assay
Summary of the method: (§1)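 Human PBMC isolated by Ficoll-Hypaque density gradient, resuspended in RPMI-1640 with 2% FCS and penicillin/streptomycin. 2 × 10^5 cells/well cultured with PHA (5 µg/mL) plus 0, 6, 12.5, 25, 50 or 100 µM compound for 3 days. IL-2 and IFN-γ measured in the supernatants by EIA. Each point is the mean of three independent experiments.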

PBMC [3] = assay: Immunomodulatory activity in PHA-stimulated human PBMC assessed as inhibition of IFN-gamma production after 3 days by enzyme immuno assay; summary of the method: as §1

| Compound | Activity (PBMC [1]) | other results |
| --- | --- | --- |
| Oc1cc(O)c2c(c1)O[C@H](c1ccc(O)c(O)c1)[C@H](O)[C@H]2c1c(O)cc(O)c2c1O[C@@]1(c3ccc(O)c(O)c3)Oc3cc(O)c4c(c3[C@@H]2[C@H]1O)O[C@H](c1ccc(O)c(O)c1)[C@H](O)[C@@H]4c1c(O)cc(O)c2c1O[C@H](c1ccc(O)c(O)c1)[C@H](O)C2 | inactive | – |
| Oc1cc(O)c2c(c1)O[C@H](c1ccc(O)c(O)c1)[C@H](O)C2 | inactive | – |
| Oc1cc(O)c2c(c1)O[C@@]1(c3ccc(O)c(O)c3)Oc3cc(O)c4c(c3[C@@H]2[C@H]1O)O[C@@]1(c2ccc(O)c(O)c2)Oc2cc(O)c3c(c2[C@@H]4[C@@H]1O)O[C@H](c1ccc(O)c(O)c1)[C@H](O)C3 | inactive | – |
| Oc1cc(O)c2c(c1)O[C@@]1(c3ccc(O)c(O)c3)Oc3cc(O)c4c(c3[C@@H]2[C@H]1O)O[C@H](c1ccc(O)c(O)c1)[C@@H](O)C4 [PROANTHOCYANIDIN A1] | – | Activity (PBMC [2]): Dose-dependent effect; IC50 (PBMC [2]; 72 h): 25 µM; Activity (PBMC [3]): Dose-dependent effect; IC50 (PBMC [3]; 72 h): 5.1 µM; IC50 (PBMC [1]): 30.6 µM |
| Oc1cc(O)c2c(c1)O[C@@]1(c3ccc(O)c(O)c3)Oc3cc(O)c4c(c3[C@@H]2[C@H]1O)O[C@H](c1ccc(O)c(O)c1)[C@H](O)[C@@H]4c1c(O)cc(O)c2c1O[C@H](c1ccc(O)c(O)c1)[C@H](O)C2 | inactive | – |
| Oc1cc(O)c2c(c1)O[C@H](c1ccc(O)c(O)c1)[C@H](O)[C@H]2c1c(O)cc(O)c2c1O[C@H](c1ccc(O)c(O)c1)[C@H](O)C2 | inactive | – |
| Oc1cc(O)c2c(c1)O[C@@]1(c3ccc(O)c(O)c3)Oc3cc(O)c4c(c3[C@@H]2[C@H]1O)O[C@H](c1ccc(O)c(O)c1)[C@H](O)C4 | inactive | – |
